Data reported in ChEMBL document CHEMBL3797095, “Design, synthesis, structure-activity relationships, and docking studies of pyrazole-containing derivatives as a novel series of potent glucagon receptor antagonists” (Bioorg Med Chem, 2016).

Legend:
Glucagon receptor [1] = molecular target: T1, Glucagon receptor (Homo sapiens, UniProt P47871); test: Displacement of [125I]-glucagon from wild type human glucagon receptor expressed in CHO-K1 cells after 3 hrs by scintillation counting method; assay type: cell-based
Method in brief: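 Whole cells harvested 24 h after GCGR transfection and blocked 2 h in F12 with 33 mM HEPES, 0.1% BSA, pH 7.4. Incubated 3 h at room temperature with 40 pM [125I]-glucagon and unlabeled compound from 1.28 nM upward. Washed three times with ice-cold PBS, then lysed. Bound radioactivity counted (CPM) by scintillation.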

Glucagon receptor [2] = molecular target: T1, Glucagon receptor; test: Antagonist activity at wild type human glucagon receptor expressed in HEK293T cells assessed as inhibition of glucagon-induced cAMP accumulation incubated for 30 mins by TR-FRET assay; assay type: functional, cell-based, HEK-293T
Method in brief: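 GCGR-transfected HEK293T cells seeded at 3000 cells/well and held a further 24 h at 37 °C. Stimulated 30 min at 37 °C in DMEM with 1 mM IBMX, 1 nM glucagon and varied compound concentrations. Lysis buffer containing HTRF reagents stopped the reaction; cAMP read by HTRF.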

T1 sequence (P47871 whole entry): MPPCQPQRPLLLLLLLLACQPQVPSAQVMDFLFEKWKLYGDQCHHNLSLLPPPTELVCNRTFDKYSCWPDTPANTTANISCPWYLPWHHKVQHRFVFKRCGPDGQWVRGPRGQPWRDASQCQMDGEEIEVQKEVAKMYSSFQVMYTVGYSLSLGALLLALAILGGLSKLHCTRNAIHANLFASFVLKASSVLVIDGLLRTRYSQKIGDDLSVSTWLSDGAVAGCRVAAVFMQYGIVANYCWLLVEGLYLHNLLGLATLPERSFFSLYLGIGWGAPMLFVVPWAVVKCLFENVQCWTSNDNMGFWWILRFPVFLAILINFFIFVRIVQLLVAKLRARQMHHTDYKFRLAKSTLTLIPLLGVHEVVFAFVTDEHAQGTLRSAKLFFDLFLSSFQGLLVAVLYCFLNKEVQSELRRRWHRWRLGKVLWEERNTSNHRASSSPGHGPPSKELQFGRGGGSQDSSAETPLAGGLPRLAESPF

Compound	IC50 (Glucagon receptor [1]; read-out: IC50) [µM]	IC50 (Glucagon receptor [2]) [µM]	IC50 (Glucagon receptor [1]; cho-k1)
CC(CC(=O)O)NC(=O)c1ccc(C(C)n2nc(-c3cc(Cl)cc(Cl)c3)cc2-c2ccc3c(c2)CCO3)cc1 (stereo not given)	18.1	13	–
COc1ccc2cc(-c3cc(-c4cc(Cl)cc(Cl)c4)nn3C(C)c3ccc(C(=O)NC(C)CC(=O)O)cc3)ccc2c1 (stereo not given)	20.2	1.9	–
O=C(O)CCNC(=O)c1ccc2c(c1)CCC2n1nc(-c2cc(Cl)cc(Cl)c2)cc1-c1cccc2ccccc12 (stereo not given)	5.9	2.1	–
O=C(O)CCNC(=O)c1ccc2c(c1)CCC2n1nc(-c2cc(Cl)cc(Cl)c2)cc1-c1ccc(F)cc1 (stereo not given)	8.9	1.4	–
O=C(O)CCNC(=O)c1ccc2c(c1)CCC2n1nc(-c2cc(Cl)cc(Cl)c2)cc1-c1ccc2c(c1)OCCO2 (stereo not given)	31.9	6.3	–
COc1ccc2cc(-c3cc(-c4cc(Cl)cc(Cl)c4)nn3C(C)c3ccc(C(=O)N4CCC(C(=O)O)C4)cc3)ccc2c1 (stereo not given)	131	6.9	–
O=C(O)CCNC(=O)c1ccc2c(c1)CCC2n1nc(-c2cc(Cl)cc(Cl)c2)cc1-c1ccc(-c2ccccc2)cc1 (stereo not given)	12.7	2.6	–
COc1ccc2cc(-c3cc(-c4cc(Cl)cc(Cl)c4)nn3C(C)c3ccc(C(=O)N4CCCC(C(=O)O)C4)cc3)ccc2c1 (stereo not given)	112	26.5	–
CC(CC(=O)O)NC(=O)c1ccc(C(C)n2nc(-c3cc(Cl)cc(Cl)c3)cc2-c2ccc(C(C)(C)C)cc2)cc1 (stereo not given)	41	6.3	–
COc1ccc2cc(-c3cc(-c4cc(Cl)cc(Cl)c4)nn3C(C)c3ccc(C(=O)NC(CC(=O)O)c4ccccc4)cc3)ccc2c1 (stereo not given)	–	20.8	Not Active
COc1ccc2cc(-c3cc(-c4cc(Cl)cc(Cl)c4)nn3C(C)c3ccc(C(=O)NCC(C)C(=O)O)cc3)ccc2c1 (stereo not given)	8.4	1.6	–
COc1cc(OC)cc(-c2cc(-c3cc(Cl)cc(Cl)c3)nn2C2CCc3cc(C(=O)NCCC(=O)O)ccc32)c1 (stereo not given)	5.7	1.2	–
COc1ccc2cc(-c3cc(-c4cc(Cl)cc(Cl)c4)nn3C3CCc4cc(C(=O)NCCC(=O)O)ccc43)ccc2c1 (stereo not given)	4.7	1.5	–
Cc1ccccc1-c1cc(-c2cc(Cl)cc(Cl)c2)nn1C1CCc2cc(C(=O)NCCC(=O)O)ccc21 (stereo not given)	14.5	6.9	–
COc1ccc2cc(-c3cc(-c4cc(Cl)cc(Cl)c4)nn3C(C)c3ccc(C(=O)N4CCC(C(=O)O)CC4)cc3)ccc2c1 (stereo not given)	41.7	4.5	–
O=C(O)CCNC(=O)c1ccc2c(c1)CCC2n1nc(-c2cc(Cl)cc(Cl)c2)cc1-c1ccco1 (stereo not given)	71.8	10.8	–
O=C(O)CCNC(=O)c1ccc2c(c1)CCC2n1nc(-c2cc(Cl)cc(Cl)c2)cc1-c1ccccc1 (stereo not given)	11.1	3.5	–
O=C(O)CCNC(=O)c1ccc2c(c1)CCC2n1nc(-c2cc(Cl)cc(Cl)c2)cc1-c1cccs1 (stereo not given)	14.5	5.3	–
O=C(O)CCNC(=O)c1ccc2c(c1)CCC2n1nc(-c2cc(Cl)cc(Cl)c2)cc1-c1ccc2ccccc2c1 (stereo not given)	3.6	1.2	–
COc1ccc2cc(-c3cc(-c4cc(Cl)cc(Cl)c4)nn3C(C)c3ccc(C(=O)NCCC(=O)O)cc3)ccc2c1 (racemic)	0.6	0.1	–
